Test results reported in ChEMBL document CHEMBL1144477, “Design, synthesis and cytotoxic properties of novel 1-[4-(2-alkylaminoethoxy)phenylcarbonyl]-3,5-bis(arylidene)-4-piperidones and related compounds” (Eur J Med Chem, 2007).
pIC50: −log10 of the molar value.

Key:
[1] = system: L1210; experiment: Cytotoxicity against […] mouse L1210 cells; assay type: cell-based
Procedure, shortened: (§1)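 Human Molt 4/C8 and CEM T-lymphocytes and murine L1210 cells were each exposed to at least three compound concentrations at 37 °C for 48 h. Growth inhibition was then measured, and IC50 values were derived from it.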

[2] = Cytotoxicity against human Molt4/C8 cells; assay type: cell-based; details: MOLT-4; procedure, shortened: as §1
[3] = system: CCRF-CEM; experiment: Cytotoxicity against human CEM cells; assay type: cell-based; procedure, shortened: as §1
[4] = Cytotoxicity against human RPMI8226 cells; assay type: cell-based; details: RPMI-8226
[5] = system: KM12; experiment: Cytotoxicity against human KM12 cells; assay type: cell-based
[6] = system: SW-620; experiment: Cytotoxicity against human SW620 cells; assay type: cell-based
[7] = system: HCC 2998; experiment: Cytotoxicity against human HCC2998 cells; assay type: cell-based
[8] = system: K562; experiment: Cytotoxicity against human K562 cells; assay type: cell-based
[9] = system: HCT-15; experiment: Cytotoxicity against human HCT15 cells; assay type: cell-based
[10] = Cytotoxicity against human HL60 (TB) cells; assay type: cell-based; details: HL-60
[11] = system: HepG2; experiment: Induction of apoptosis in human HepG2 cells at 20 uM by TUNEL assay; assay type: functional
Procedure, shortened: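 HepG2 cells (ATCC) were kept in DMEM with 10% fetal calf serum and penicillin G/streptomycin/amphotericin B, at 37 °C in humidified 5% CO2. Cells on chambered slides were treated with the compound; controls had no addition or DMSO only. After 48 h, cells were fixed, permeabilized and TUNEL-stained (fluorescein). Labelled apoptotic cells were counted by fluorescence microscopy and reported as a percentage.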

[12] = Cytotoxicity against human NCI49 cell lines; assay type: cell-based
[13] = system: HCT-116; experiment: Cytotoxicity against human HCT116 cells; assay type: cell-based
[14] = system: COLO 205; experiment: Cytotoxicity against human COLO205 cells; assay type: cell-based
[15] = system: SR; experiment: Cytotoxicity against human SR cells; assay type: cell-based

| Compound | pIC50 [1] | pIC50 [2] | pIC50 [3] | pIC50 [4] | pIC50 [5] | pIC50 [6] | pIC50 [7] | pIC50 [8] | pIC50 [9] | pIC50 [10] | Activity [11] [%] | pIC50 [12] | pIC50 [13] | pIC50 [14] | pIC50 [15] |
| --- | --- | --- | --- | --- | --- | --- | --- | --- | --- | --- | --- | --- | --- | --- | --- |
| O=C1/C(=C/c2ccc([N+](=O)[O-])cc2)CN(C(=O)c2ccc(OCCN3CCOCC3)cc2)C/C1=C\c1ccc([N+](=O)[O-])cc1 | 5.20 | 6.46 | 6.42 |  |  |  |  |  |  |  |  |  |  |  |  |
| CCN(CC)CCOc1ccc(C(=O)N2C/C(=C\c3ccc(Cl)cc3)C(=O)/C(=C/c3ccc(Cl)cc3)C2)cc1 | 4.33 | 4.74 | 4.91 |  |  |  |  |  |  |  |  |  |  |  |  |
| O=C1/C(=C/c2ccc([N+](=O)[O-])cc2)CN(C(=O)c2ccc(OCCN3CCCCC3)cc2)C/C1=C\c1ccc([N+](=O)[O-])cc1 | 5.32 | 6.48 | 6.50 |  |  |  |  |  |  |  |  |  |  |  |  |
| Cl.O=C1/C(=C/c2ccc(Cl)cc2)CN(C(=O)c2ccc(OCCN3CCOCC3)cc2)C/C1=C\c1ccc(Cl)cc1 | 4.09 | 4.73 | 5.08 | 6.88 | 5.64 | 5.84 | > 8.30 | 5.17 | 5.66 | 5.26 | 29.25 | > 6.25 | 5.14 |  |  |
| CCN(CC)CCOc1ccc(C(=O)N2C/C(=C\c3ccc([N+](=O)[O-])cc3)C(=O)/C(=C/c3ccc([N+](=O)[O-])cc3)C2)cc1 | 5.44 | 6.51 | 6.47 |  |  |  |  |  |  |  |  |  |  |  |  |
| CC[N+](C)(CC)CCOc1ccc(C(=O)N2C/C(=C\c3ccc([N+](=O)[O-])cc3)C(=O)/C(=C/c3ccc([N+](=O)[O-])cc3)C2)cc1 | 4.19 | 4.40 | 4.41 |  |  |  |  |  |  |  |  |  |  |  |  |
| O=C1/C(=C/c2ccccc2)CN(C(=O)c2ccc(OCCN3CCCCC3)cc2)C/C1=C\c1ccccc1 | 5.08 | 5.83 | 5.94 |  |  |  |  |  |  |  |  |  |  |  |  |
| CN(C)CCOc1ccc(C(=O)N2C/C(=C\c3ccccc3)C(=O)/C(=C/c3ccccc3)C2)cc1 | 4.99 | 6.24 | 5.91 |  |  |  |  |  |  |  |  |  |  |  |  |
| N[C@@H](Cc1ccc(N(CCCl)CCCl)cc1)C(=O)O [MELPHALAN] |  |  |  | 4.18 | 4.36 | 4.41 | 4.38 | 4.36 |  | 5.69 |  | 4.57 | 4.52 | 4.18 | 5.73 |
| Cc1ccc(/C=C2\CN(C(=O)c3ccc(OCCN(C)C)cc3)C/C(=C\c3ccc(C)cc3)C2=O)cc1 | 5.15 | 5.86 | 6.05 | 6.65 | 6.11 | 6.25 | 6.64 | 5.74 | 6.04 | 5.88 |  | 5.94 | 5.86 | 5.99 | 6.32 |
| O=C1/C(=C/c2ccccc2)CNC/C1=C\c1ccccc1 |  |  |  | 6.56 | 6.10 | 6.24 | 5.70 | 6.31 | 6.20 | 6.44 |  | 5.79 | 6.74 | 5.81 | 6.68 |
| O=C1/C(=C/c2ccccc2)CN(C(=O)c2ccccc2)C/C1=C\c1ccccc1 | 4.92 | 5.77 | 5.79 |  |  |  |  |  |  |  |  |  |  |  |  |
| CCN(CC)CCOc1ccc(C(=O)N2C/C(=C\c3ccc(C)cc3)C(=O)/C(=C/c3ccc(C)cc3)C2)cc1 | 5.64 | 5.88 | 5.88 |  |  |  |  |  |  |  |  |  |  |  |  |
| O=c1[nH]cc(F)c(=O)[nH]1 [FLUOROURACIL] |  |  |  | 5.45 | 5.10 | 4.73 | 5.24 | 3.90 | 5.18 | 4.07 |  | < 4.53 | 5.69 | 5.47 | 4.22 |
| O=C1/C(=C/c2ccccc2)CN(C(=O)c2ccc(OCCN3CCOCC3)cc2)C/C1=C\c1ccccc1 | 3.65 | 5.07 | 5.16 | 6.91 | 6.89 | 6.72 |  | 6.80 | 5.84 | 6.25 |  | < 5.58 | 6.47 | 4.64 |  |
| CC[N+](C)(CC)CCOc1ccc(C(=O)N2C/C(=C\c3ccccc3)C(=O)/C(=C/c3ccccc3)C2)cc1 | 3.80 | 3.91 | 3.96 | 4.76 | 4.36 | 4.52 | 4.55 | 4.36 | < 4.30 | < 4.30 |  | < 4.38 | < 4.30 | 4.69 | 4.42 |
| CCN(CC)CCOc1ccc(C(=O)N2C/C(=C\c3ccccc3)C(=O)/C(=C/c3ccccc3)C2)cc1 | 5.08 | 5.89 | 5.78 | > 8.00 | 5.76 | 5.87 |  | 7.37 | 5.93 |  |  | > 5.86 | > 8.00 | 5.58 |  |
| Cc1ccc(/C=C2\CN(C(=O)c3ccc(OCCN4CCOCC4)cc3)C/C(=C\c3ccc(C)cc3)C2=O)cc1 | 4.66 | 5.76 | 5.87 | 6.94 | 5.95 | 5.99 |  | 6.56 | 6.08 | 5.96 |  | > 6.15 | 5.61 | 5.94 | 6.61 |
| CN(C)CCOc1ccc(C(=O)N2C/C(=C\c3ccc(Cl)cc3)C(=O)/C(=C/c3ccc(Cl)cc3)C2)cc1 | 5.14 | 5.84 | 5.96 | 7.01 | 5.76 | 6.68 | 6.58 | 6.48 | 6.53 | 5.85 |  | 5.72 | 5.22 | 5.77 | 6.90 |
| COc1ccc(C(=O)N2C/C(=C\c3ccccc3)C(=O)/C(=C/c3ccccc3)C2)cc1 | 4.42 | 5.62 | 5.30 |  |  |  |  |  |  |  |  |  |  |  |  |
| CCN(CC)CCOc1ccc(C(=O)O)cc1 | < 3.30 | < 3.30 | < 3.30 |  |  |  | 5.70 |  |  |  |  |  |  |  |  |
| CC[N+](C)(CC)CCOc1ccc(C(=O)N2C/C(=C\c3ccc(C)cc3)C(=O)/C(=C/c3ccc(C)cc3)C2)cc1 | 4.73 | 4.91 | 4.63 | 5.90 | 5.03 | 4.98 | 5.21 | 5.87 | 5.03 | 4.93 |  | 5.11 | 4.85 | 5.05 | 4.64 |
| Cc1ccc(/C=C2\CN(C(=O)c3ccc(OCCN4CCCCC4)cc3)C/C(=C\c3ccc(C)cc3)C2=O)cc1 | 5.29 | 6.04 | 5.94 | 6.91 | 6.83 | 6.47 |  | 6.23 | 5.97 | 6.03 |  | 5.86 | 5.80 | 5.16 |  |
| CC[N+](C)(CC)CCOc1ccc(C(=O)N2C/C(=C\c3ccc(Cl)cc3)C(=O)/C(=C/c3ccc(Cl)cc3)C2)cc1 | 3.14 | 4.25 | 4.15 |  |  |  |  |  |  |  |  |  |  |  |  |
| CN(C)CCOc1ccc(C(=O)N2C/C(=C\c3ccc([N+](=O)[O-])cc3)C(=O)/C(=C/c3ccc([N+](=O)[O-])cc3)C2)cc1 | 5.28 | 6.50 | 6.50 |  |  |  |  |  |  |  |  |  |  |  |  |
| O=C1/C(=C/c2ccc(Cl)cc2)CN(C(=O)c2ccc(OCCN3CCCCC3)cc2)C/C1=C\c1ccc(Cl)cc1 | 3.99 | 4.47 | 5.00 | 6.12 | 4.72 | 5.45 | 5.80 | 5.36 | 4.31 | 4.69 |  | < 4.94 | 4.32 | 4.80 | 5.64 |
